Assay results published in ChEMBL document CHEMBL1126216, “Amide, urea, and carbamate analogues of the muscarinic agent [4-[[N-(3-chlorophenyl)carbamoyl]oxy]-2-butynyl]trimethylammonium chloride” (1992).

What was measured:
[1] = test system: Muscarinic acetylcholine receptor M1 (Oryctolagus cuniculus)
Rattus norvegicus [2] = test: In vivo intrinsic pressor activity for its ability to maximally elevate arterial pressure in pithed rat.; type: functional, Artery
Outline: (§1)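 Male Sprague-Dawley rats (250-300 g), anesthetized with sodium amytal (125 mg/kg ip), intubated, pithed; body temperature held at 37 °C; 30 min stabilization. Ganglionic nicotinic block with pentolinium tartrate (18.5 μmol/kg iv) 20 min before agonist. Drugs in 0.9% saline, iv, 0.1 mL/100 g. Mean arterial pressure recorded; two or three compounds per rat; five to eight rats per compound.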

Rattus norvegicus [3] = test: In vivo intravenous dose required to produce a half maximal pressor response in the pithed rat.; type: functional
Outline: as §1

| Compound | KA [1] [µM] | IPA (Rattus norvegicus [2]) | ED50 (Rattus norvegicus [3]) [µmol/kg] |
| --- | --- | --- | --- |
| CC(C#CC[N+](C)(C)C)OC(=O)Nc1cccc(Cl)c1 (racemic) | 1.46 | 0.76 | 0.09 |
| CN(CC#CC[N+](C)(C)C)C(=O)Cc1cccc(Cl)c1 | 20.2 | 1 | 0.92 |
| C[C@H](C#CC[N+](C)(C)C)OC(=O)Nc1ccc(Cl)cc1 | 0.49 | 0.8 | 0.039 |
| C[N+](C)(C)CC#CCOC(=O)Nc1cccc(Cl)c1 |  | 1 | 0.45 |
| CC(C#CC[N+](C)(C)C)OC(=O)Nc1ccc(Cl)cc1 (racemic) | 0.48 | 0.75 | 0.029 |
| C[C@@H](C#CC[N+](C)(C)C)OC(=O)Nc1ccc(Cl)cc1 | 0.18 | 0.66 | 0.008 |
| C[C@H](C#CC[N+](C)(C)C)OC(=O)Nc1cccc(Cl)c1 | 0.78 | 1 | 0.18 |
| CN(CC#CC[N+](C)(C)C)C(=O)Nc1cccc(Cl)c1 | 24.8 | 1 | 0.55 |

The next lines start with results.

| KA [1] [µM] | Compound | IPA (Rattus norvegicus [2]) | ED50 (Rattus norvegicus [3]) [µmol/kg] |
| --- | --- | --- | --- |
| 83.3 | CC(C#CC[N+](C)(C)C)N(C)C(=O)Nc1cccc(Cl)c1 (configuration not stated) | 1 | 0.69 |
| 2.12 | C[C@@H](C#CC[N+](C)(C)C)OC(=O)Nc1cccc(Cl)c1 | 0.7 | 0.12 |
| 416 | CC(C#CC[N+](C)(C)C)N(C)C(=O)Cc1cccc(Cl)c1 (configuration not stated) | 1 | 1.48 |
